According to ChEMBL document CHEMBL5329156, “Discovery and development of novel substituted monohydrazides as potent antifungal agents” (RSC Med Chem, 2023):
In brackets after ≈: the same amount, converted by molar mass.

Key:
[1] = tested on: Candida albicans; assay: Antifungal activity against Candida albicans ATCC 10231 assessed as fungal growth inhibition by double dilution method; assay type: functional
Procedure, shortened: (§1)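 Broth microdilution after CLSI M27-A3/M38-A2 with minor changes. Single colony grown overnight in YPD at 35 °C, 200 rpm. Compound final range 0.06-31.3 µg/mL; incubated 48 h at 35 °C.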

[2] = tested on: Candida albicans; assay: Antifungal activity against Candida albicans ATCC 64124 assessed as fungal growth inhibition by double dilution method; assay type: functional
Procedure, shortened: (§2)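 Broth microdilution after CLSI M27-A3/M38-A2 with minor modifications. A single colony was grown overnight in YPD at 35 °C with shaking at 200 rpm. Cells were mixed 1:1 with compound (final 0.06-31.3 µg/mL, from DMSO stocks) and incubated 48 h at 35 °C.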

[3] = tested on: Candida albicans; assay: Antifungal activity against itraconazole/fluconazole susceptible Candida albicans ATCC MYA-2876 assessed as fungal growth inhibition by double dilution method; assay type: functional; procedure, shortened: as §2
[4] = tested on: Candida albicans; assay: Antifungal activity against itraconazole/fluconazole resistant Candida albicans ATCC 90819 assessed as fungal growth inhibition by double dilution method; assay type: functional; procedure, shortened: as §2
[5] = tested on: Candida albicans; assay: Antifungal activity against itraconazole/fluconazole susceptible Candida albicans ATCC MYA-2310 assessed as fungal growth inhibition by double dilution method; assay type: functional; procedure, shortened: as §2
[6] = tested on: Candida albicans; assay: Antifungal activity against itraconazole/fluconazole resistant Candida albicans ATCC MYA-1237 assessed as fungal growth inhibition by double dilution method; assay type: functional; procedure, shortened: as §2
[7] = tested on: Candida albicans; assay: Antifungal activity against itraconazole/fluconazole resistant Candida albicans ATCC MYA-1003 assessed as fungal growth inhibition by double dilution method; assay type: functional; procedure, shortened: as §2
[8] = tested on: Nakaseomyces glabratus; assay: Antifungal activity against Candida glabrata ATCC 2001 assessed as fungal growth inhibition by double dilution method; assay type: functional; procedure, shortened: as §1
[9] = tested on: Pichia kudriavzevii; assay: Antifungal activity against Pichia kudriavzevii ATCC 6258 assessed as fungal growth inhibition by double dilution method; assay type: functional; procedure, shortened: as §1
[10] = tested on: Nakaseomyces glabratus; assay: Antifungal activity against Candida glabrata ATCC 22019 assessed as fungal growth inhibition by double dilution method; assay type: functional; procedure, shortened: as §1
[11] = tested on: [Candida] auris; assay: Antifungal activity against Candida auris AR Bank # 0384 assessed as fungal growth inhibition by double dilution method; assay type: functional; conditions: Candidozyma auris; procedure, shortened: as §1
[12] = tested on: [Candida] auris; assay: Antifungal activity against Candida auris AR Bank # 0390 assessed as fungal growth inhibition by double dilution method; assay type: functional; conditions: Candidozyma auris; procedure, shortened: as §1
[13] = tested on: Cryptococcus neoformans; assay: Antifungal activity against Cryptococcus neoformans ATCC MYA-895 assessed as fungal growth inhibition by double dilution method; assay type: functional; procedure, shortened: as §1
[14] = tested on: Aspergillus terreus; assay: Antifungal activity against Aspergillus terreus ATCC MYA-3633 assessed as fungal growth inhibition by double dilution method; assay type: functional
[15] = tested on: Aspergillus fumigatus; assay: Antifungal activity against Aspergillus fumigatus NRRL 163 assessed as fungal growth inhibition by double dilution method; assay type: functional
[16] = tested on: Aspergillus flavus; assay: Antifungal activity against Aspergillus flavus ATCC MYA-3631 assessed as fungal growth inhibition by double dilution method; assay type: functional
[17] = tested on: Aspergillus nidulans; assay: Antifungal activity against Aspergillus nidulans ATCC 38163 assessed as fungal growth inhibition by double dilution method; assay type: functional
[18] = tested on: Aspergillus fumigatus; assay: Antifungal activity against Aspergillus fumigatus NRRL 5109 assessed as fungal growth inhibition by double dilution method; assay type: functional
[19] = tested on: Aspergillus fumigatus; assay: Antifungal activity against Aspergillus fumigatus NRRL 6113 assessed as fungal growth inhibition by double dilution method; assay type: functional
[20] = tested on: [Candida] auris; assay: Antifungal activity against Candida auris AR Bank # 381 assessed as fungal growth inhibition by double dilution method; assay type: functional; conditions: Candidozyma auris; procedure, shortened: as §1
[21] = tested on: [Candida] auris; assay: Antifungal activity against Candida auris AR Bank # 382 assessed as fungal growth inhibition by double dilution method; assay type: functional; conditions: Candidozyma auris; procedure, shortened: as §1
[22] = tested on: [Candida] auris; assay: Antifungal activity against Candida auris AR Bank # 383 assessed as fungal growth inhibition by double dilution method; assay type: functional; conditions: Candidozyma auris; procedure, shortened: as §1
[23] = tested on: [Candida] auris; assay: Antifungal activity against Candida auris AR Bank # 384 assessed as fungal growth inhibition by double dilution method; assay type: functional; conditions: Candidozyma auris; procedure, shortened: as §1
[24] = tested on: [Candida] auris; assay: Antifungal activity against Candida auris AR Bank # 385 assessed as fungal growth inhibition by double dilution method; assay type: functional; conditions: Candidozyma auris; procedure, shortened: as §1
[25] = tested on: [Candida] auris; assay: Antifungal activity against Candida auris AR Bank # 386 assessed as fungal growth inhibition by double dilution method; assay type: functional; conditions: Candidozyma auris; procedure, shortened: as §1
[26] = tested on: [Candida] auris; assay: Antifungal activity against Candida auris AR Bank # 387 assessed as fungal growth inhibition by double dilution method; assay type: functional; conditions: Candidozyma auris; procedure, shortened: as §1
[27] = tested on: [Candida] auris; assay: Antifungal activity against Candida auris AR Bank # 388 assessed as fungal growth inhibition by double dilution method; assay type: functional; conditions: Candidozyma auris; procedure, shortened: as §1
[28] = tested on: [Candida] auris; assay: Antifungal activity against Candida auris AR Bank # 389 assessed as fungal growth inhibition by double dilution method; assay type: functional; conditions: Candidozyma auris; procedure, shortened: as §1
[29] = tested on: [Candida] auris; assay: Antifungal activity against Candida auris AR Bank # 390 assessed as fungal growth inhibition by double dilution method; assay type: functional; conditions: Candidozyma auris; procedure, shortened: as §1
[30] = tested on: Candida duobushaemulonii; assay: Antifungal activity against Candida duobushaemulonii AR Bank # 391 assessed as fungal growth inhibition by double dilution method; assay type: functional; conditions: Candidozyma duobushaemuli; procedure, shortened: as §1
[31] = tested on: Candida duobushaemulonii; assay: Antifungal activity against Candida duobushaemulonii AR Bank # 392 assessed as fungal growth inhibition by double dilution method; assay type: functional; conditions: Candidozyma duobushaemuli; procedure, shortened: as §1
[32] = tested on: [Candida] haemuloni; assay: Antifungal activity against Candida haemulonii AR Bank # 393 assessed as fungal growth inhibition by double dilution method; assay type: functional; conditions: Candidozyma haemuli; procedure, shortened: as §1
[33] = tested on: Candida duobushaemulonii; assay: Antifungal activity against Candida duobushaemulonii AR Bank # 394 assessed as fungal growth inhibition by double dilution method; assay type: functional; conditions: Candidozyma duobushaemuli; procedure, shortened: as §1
[34] = tested on: [Candida] haemuloni; assay: Antifungal activity against Candida haemulonii AR Bank # 395 assessed as fungal growth inhibition by double dilution method; assay type: functional; conditions: Candidozyma haemuli; procedure, shortened: as §1
[35] = tested on: Kodamaea ohmeri; assay: Antifungal activity against Kodamaea ohmeri AR Bank # 396 assessed as fungal growth inhibition by double dilution method; assay type: functional; procedure, shortened: as §1
[36] = tested on: Pichia kudriavzevii; assay: Antifungal activity against Pichia kudriavzevii AR Bank # 397 assessed as fungal growth inhibition by double dilution method; assay type: functional; procedure, shortened: as §1
[37] = tested on: Clavispora lusitaniae; assay: Antifungal activity against Clavispora lusitaniae AR Bank # 398 assessed as fungal growth inhibition by double dilution method; assay type: functional; procedure, shortened: as §1
[38] = tested on: Saccharomyces cerevisiae; assay: Antifungal activity against Saccharomyces cerevisiae AR Bank # 399 assessed as fungal growth inhibition by double dilution method; assay type: functional; procedure, shortened: as §1
[39] = tested on: Saccharomyces cerevisiae; assay: Antifungal activity against Saccharomyces cerevisiae AR Bank # 400 assessed as fungal growth inhibition by double dilution method; assay type: functional; procedure, shortened: as §1
[40] = tested on: J774.A1; assay: Cytotoxicity against J774A.1 cells assessed as reduction in cell viability at 31.3 microg/ml; assay type: toxicity, cell-based; conditions: mouse, dose 31.3 µg/ml
Procedure, shortened: (§3)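 Cells in DMEM with 10% FBS and 1% Pen/Strep, seeded at 10,000 cells/well and held overnight at 37 °C, 5% CO2. Compounds added at final 31.3-0.12 µg/mL (0.05% DMSO vehicle) for 24 h. Resazurin then added for 6 h; fluorescence read at ex 560/em 590. Triton X-100 1% as positive control; values normalized to vehicle. Run in quadruplicate.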

[41] = tested on: HEK293; assay: Cytotoxicity against human HEK-293 cells assessed as reduction in cell viability at 31.3 microg/ml; assay type: toxicity, cell-based; conditions: dose 31.3 µg/ml; procedure, shortened: as §3
[42] = tested on: HepG2; assay: Cytotoxicity against human HepG2 cells assessed as reduction in cell viability upto 31.3 microg/ml; assay type: toxicity, cell-based; conditions: dose < 31.3 µg/ml; procedure, shortened: as §3

COc1ccc(NNC(=O)c2cnccn2)cc1
MIC [1]: 0.49 µg/mL (≈ 2.01 µM)
MIC [2]: 0.98 µg/mL (≈ 4.01 µM)
MIC [3]: 1.95 µg/mL (≈ 7.98 µM)
MIC [4]: 0.98 µg/mL (≈ 4.01 µM)
MIC [5]: 1.95 µg/mL (≈ 7.98 µM)
MIC [6]: 0.98 µg/mL (≈ 4.01 µM)
MIC [7]: 1.95 µg/mL (≈ 7.98 µM)
MIC [8]: 0.98 µg/mL (≈ 4.01 µM)
MIC [9]: 0.98 µg/mL (≈ 4.01 µM)
MIC [10]: 3.9 µg/mL (≈ 16 µM)
MIC [11]: 0.49 µg/mL (≈ 2.01 µM)
MIC [12]: 0.49 µg/mL (≈ 2.01 µM)
MIC [13]: 0.98 µg/mL (≈ 4.01 µM)
MIC [14]: > 31.3 µg/mL
MIC [15]: 31.3 µg/mL (≈ 128 µM)
MIC [16]: > 31.3 µg/mL
MIC [17]: 0.98 µg/mL (≈ 4.01 µM)
MIC [18]: 31.3 µg/mL (≈ 128 µM)
MIC [19]: 31.3 µg/mL (≈ 128 µM)
MIC [20]: 1.95 µg/mL (≈ 7.98 µM)
MIC [21]: 0.98 µg/mL (≈ 4.01 µM)
MIC [22]: 0.98 µg/mL (≈ 4.01 µM)
MIC [23]: 0.98 µg/mL (≈ 4.01 µM)
MIC [24]: 0.98 µg/mL (≈ 4.01 µM)
MIC [25]: 0.49 µg/mL (≈ 2.01 µM)
MIC [26]: 1.95 µg/mL (≈ 7.98 µM)
MIC [27]: 0.98 µg/mL (≈ 4.01 µM)
MIC [28]: 0.98 µg/mL (≈ 4.01 µM)
MIC [29]: 0.98 µg/mL (≈ 4.01 µM)
MIC [30]: 0.49 µg/mL (≈ 2.01 µM)
MIC [31]: 0.49 µg/mL (≈ 2.01 µM)
MIC [32]: 0.24 µg/mL (≈ 0.983 µM)
MIC [33]: 0.49 µg/mL (≈ 2.01 µM)
MIC [34]: 0.49 µg/mL (≈ 2.01 µM)
MIC [35]: 0.98 µg/mL (≈ 4.01 µM)
MIC [36]: 0.49 µg/mL (≈ 2.01 µM)
MIC [37]: 0.98 µg/mL (≈ 4.01 µM)
MIC [38]: 0.98 µg/mL (≈ 4.01 µM)
MIC [39]: 0.98 µg/mL (≈ 4.01 µM)
Activity [40]: Non-Toxic
Activity [41]: Non-Toxic
Activity [42]: Non-Toxic

COc1cccc(NNC(=O)c2cnccn2)c1
MIC [1]: 0.49 µg/mL (≈ 2.01 µM)
MIC [2]: 0.98 µg/mL (≈ 4.01 µM)
MIC [3]: 1.95 µg/mL (≈ 7.98 µM)
MIC [4]: 1.95 µg/mL (≈ 7.98 µM)
MIC [5]: 1.95 µg/mL (≈ 7.98 µM)
MIC [6]: 1.95 µg/mL (≈ 7.98 µM)
MIC [7]: 0.98 µg/mL (≈ 4.01 µM)
MIC [8]: 7.8 µg/mL (≈ 31.9 µM)
MIC [9]: 0.49 µg/mL (≈ 2.01 µM)
MIC [10]: 1.95 µg/mL (≈ 7.98 µM)
MIC [11]: 1.95 µg/mL (≈ 7.98 µM)
MIC [12]: 0.98 µg/mL (≈ 4.01 µM)
MIC [13]: 0.49 µg/mL (≈ 2.01 µM)
MIC [14]: 1.95 µg/mL (≈ 7.98 µM)
MIC [15]: 15.6 µg/mL (≈ 63.9 µM)
MIC [16]: > 31.3 µg/mL
MIC [17]: 1.95 µg/mL (≈ 7.98 µM)
MIC [18]: 7.8 µg/mL (≈ 31.9 µM)
MIC [19]: > 31.3 µg/mL
MIC [20]: 1.95 µg/mL (≈ 7.98 µM)
MIC [21]: 0.98 µg/mL (≈ 4.01 µM)
MIC [22]: 1.95 µg/mL (≈ 7.98 µM)
MIC [23]: 1.95 µg/mL (≈ 7.98 µM)
MIC [24]: 7.8 µg/mL (≈ 31.9 µM)
MIC [25]: 0.49 µg/mL (≈ 2.01 µM)
MIC [26]: 0.98 µg/mL (≈ 4.01 µM)
MIC [27]: 3.9 µg/mL (≈ 16 µM)
MIC [28]: 0.98 µg/mL (≈ 4.01 µM)
MIC [29]: 0.98 µg/mL (≈ 4.01 µM)
MIC [30]: 3.9 µg/mL (≈ 16 µM)
MIC [31]: 0.98 µg/mL (≈ 4.01 µM)
MIC [32]: 0.49 µg/mL (≈ 2.01 µM)
MIC [33]: 1.95 µg/mL (≈ 7.98 µM)
MIC [34]: 0.49 µg/mL (≈ 2.01 µM)
MIC [35]: 0.49 µg/mL (≈ 2.01 µM)
MIC [36]: 0.49 µg/mL (≈ 2.01 µM)
MIC [37]: 1.95 µg/mL (≈ 7.98 µM)
MIC [38]: 7.8 µg/mL (≈ 31.9 µM)
MIC [39]: 3.9 µg/mL (≈ 16 µM)
Activity [40]: Non-Toxic
Activity [41]: Non-Toxic
Activity [42]: Non-Toxic
